Published values from different studies.
Target: NT-3 growth factor receptor (NTRK3, Homo sapiens, UniProt Q16288)

| Structure (SMILES) | assay | setting | endpoint | result |
| --- | --- | --- | --- | --- |
| COc1cc2ncnc(Nc3ccc(F)c(Cl)c3)c2cc1OCCCN1CCOCC1 | cell-free assay | 0.5 µM | remaining signal | 103% |
| CN(C(=O)c1ccccc1)c1cc(N(C)c2ccc3c(c2)CCc2ccc(C(=O)NCCN4CCOCC4)cc2C3=O)ccc1F | cell-free assay, competition with immobilised ligand | 1 µM | remaining binding | 90% |
| O=C(Nc1ccccc1)Nc1cccc(C(=O)Nc2ccc3[nH]ncc3c2)c1 | enzyme activity, inhibitor, FRET | 1 µM | inhibition | 12.7% |
| C[C@@H]1CCN(C(=O)CC#N)C[C@@H]1N(C)c1ncnc2[nH]ccc12 | cell-free assay | 0.5 µM | remaining signal | 90% |
| O=C(Nc1cccc(Cl)c1)Nc1cccc(C(=O)Nc2ccc3[nH]ncc3c2)c1 | enzyme activity, inhibitor, FRET | 1 µM | inhibition | 19.7% |
| O=C1NC(=O)c2cc(Nc3ccc(F)cc3)c(Nc3ccc(F)cc3)cc21 | cell-free assay | 0.5 µM | remaining signal | 95.6% |
| CC(C)(C)c1nc2c(s1)c1nc(N)ncc1c1ccc(NS(=O)(=O)c3c(F)cccc3F)c(F)c12 | enzyme activity, inhibitor, radiometric | 1 µM | remaining activity | 82% |
| CN(C)c1ncnc(-c2ccc3nc(Nc4cc(CN5CCN(C(=O)CC(F)(F)F)CC5)ccn4)[nH]c3c2)c1Cl | cell-free assay, competition with immobilised ligand | 1 µM | remaining binding | 61% |
| O=C(Nc1ccc(F)cc1)Nc1cccc(C(=O)Nc2ccc3[nH]ncc3c2)c1 | enzyme activity, inhibitor, FRET | 1 µM | inhibition | 13% |
| CCCCN(CCCC)C(=O)CN1C[C@H](c2cc(OC)c3c(c2)OCO3)[C@@H](C(=O)O)[C@@H]1CC(C)(C)CCC | cell-free assay, competition with immobilised ligand | 1 µM | remaining binding | 50.5% |
| Cc1sc(C(=O)NC2COC2)cc1-n1cc(NC(=O)Nc2c(F)cccc2Cl)cn1 | enzyme activity, inhibitor | 10 µM | remaining activity | 86% |
| Cc1c(C(=O)O)cc(-c2ccc(C3CCNCC3)cc2)c2ccc(-c3ccc(C(F)(F)F)cc3)cc12 | cell-free assay, competition with immobilised ligand | 1 µM | remaining binding | 100% |
| O=C(Nc1cccc(C(=O)Nc2ccc3[nH]ncc3c2)c1)Nc1ccccc1Cl | enzyme activity, inhibitor, FRET | 1 µM | inhibition | 27.4% |
| O=C(O)[C@H]1[C@H](Cn2nnc3ccccc3c2=O)CC[C@@H]1C(=O)c1ccc(OCCC2CCOCC2)cc1 | cell-free assay, competition with immobilised ligand | 1 µM | remaining binding | 82% |
| O=C(Nc1cccc(C(=O)Nc2ccc3[nH]ncc3c2)c1)Nc1ccccc1F | enzyme activity, inhibitor, FRET | 1 µM | inhibition | 26.3% |
| Cc1ccc(C(=O)NCc2ccsc2)cc1C#Cc1cn(C(C)C)c2ncnc(N)c12 | enzyme activity, inhibitor | 1 µM | activity vs control | 29% |
